These results are taken from ChEMBL document CHEMBL1914294, “Synthesis, molecular modeling and preliminary biological evaluation of a set of 3-acetyl-2,5-disubstituted-2,3-dihydro-1,3,4-oxadiazole as potential antibacterial, anti-Trypanosoma cruzi and antifungal agents” (Bioorg Med Chem, 2011).

In brackets after ≈: the same amount, converted by molar mass.

For experiment [1], the system named is Trypanosoma cruzi. In words: Antitrypanosomal activity against epimastigote form of Trypanosoma cruzi Y after 5 days by spectrophotometer analysis. The class given is functional, organism-based. The following applies: 120 h. The method, boiled down: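 Stationary-phase epimastigotes from a 10-day, 28 °C culture were set at 2.0 × 10^6 parasites/mL in LIT medium. Compounds in DMSO were diluted into LIT at 1.25–40.0 µM and incubated 5 days at 28 °C. A580 on days 0 and 5 gave % growth inhibition against untreated cultures. IC50 came from dose–response curves (≥4 concentrations). Triplicate; benznidazole reference.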

The subject of experiment [2] is Staphylococcus aureus. As to the kind of experiment: Antibacterial activity against vancomycin-intermediate Staphylococcus aureus VISA3 after 18 hrs. The class given is functional. Conditions: VISA3, 18 h. The procedure, abridged:
(§1)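 Twofold serial dilutions in Tryptic Soy Broth, 0.1 to 80 µg/mL; stocks in DMSO/TSB 1:10 v/v. Inoculum adjusted to 0.5 McFarland, then diluted in sterile saline and TSB. Incubated 35 °C for 18 h. MIC taken as the lowest concentration with no visible growth. Triplicate.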

Experiment [3] has as its system Staphylococcus aureus. In words: Antibacterial activity against Staphylococcus aureus ATCC 25923 after 18 hrs. The class given is functional. Conditions: ATCC 25923, 18 h. The procedure, abridged: as §1
For experiment [4], the system named is Staphylococcus aureus. As to the kind of experiment: Antibacterial activity against multidrug-resistant Staphylococcus aureus 3SP/R33 after 18 hrs. The class given is functional. Conditions: 3SP/R33, 18 h. The procedure, abridged: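 Twofold serial dilutions in Tryptic Soy Broth, 0.1 to 80 µg/mL. Stocks prepared in DMSO/TSB 1:10 v/v. Inoculum was adjusted to 0.5 McFarland, then diluted in sterile saline and TSB. Plates were incubated at 35 °C for 18 h. MIC taken as the lowest concentration with no visible growth. Readings at 24 and 48 h served as sterility control. Run in triplicate.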

Experiment [5] concerns Candida albicans. In words: Antifungal activity against Candida albicans ATCC 537Y after 48 hrs by serial dilution method. The class given is functional. The procedure, abridged: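 Broth microdilution following CLSI M27-A2, adapted for higher sensitivity. Stocks made in RPMI 1640 with 20% DMSO. Serial dilutions inoculated with C. albicans in RPMI 1640 at 10^3–10^5 CFU/mL final, incubated 35 °C for 48 h. MIC is the lowest concentration giving prominent growth reduction. Wells above 5% v/v DMSO were discarded. Triplicate; fluconazole reference.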

Regarding `CC(=O)N1N=C(c2ccccc2)OC1c1ccc([N+](=O)[O-])s1` (stereo not given), 10.2 µM corresponded to half-maximal inhibition in experiment [1] (IC50). Besides, the MIC in experiment [2] came to 0.63 µg/mL (≈ 1.99 µM); in experiment [3], 2.46 µg/mL (≈ 7.75 µM); in experiment [4], 1.25 µg/mL (≈ 3.94 µM).
As to `CC(=O)N1N=C(c2ccc(Cl)cc2)OC1c1ccc([N+](=O)[O-])s1` (stereo not given), in experiment [1], half-maximal inhibition (IC50) required 10.8 µM. Besides, the minimal inhibitory concentration (MIC) stood at 2.5 µg/mL (≈ 7.11 µM) in experiment [2], 1.97 µg/mL (≈ 5.6 µM) in experiment [3], 4.25 µg/mL (≈ 12.1 µM) in experiment [5] and 1.25 µg/mL (≈ 3.55 µM) in experiment [4].
In experiment [1], `CC(=O)N1N=C(c2ccc(Br)cc2)OC1c1ccc([N+](=O)[O-])s1` (stereo not given) returned a 50% inhibitory concentration (IC50) of 10.2 µM. The MIC in experiment [2] came to 2.5 µg/mL (≈ 6.31 µM); in experiment [3] it was 2.66 µg/mL (≈ 6.71 µM); in experiment [4] it was 1.25 µg/mL (≈ 3.15 µM).
With `CC(=O)N1N=C(c2ccc(I)cc2)OC1c1ccc([N+](=O)[O-])s1` (stereo not given), in experiment [1], inhibition was half-maximal at 12.1 µM (IC50). In addition, the MIC in experiment [2] came to 2.5 µg/mL (≈ 5.64 µM); in experiment [3], 2.87 µg/mL (≈ 6.48 µM); in experiment [4] it was 1.25 µg/mL (≈ 2.82 µM).
`CC(=O)N1N=C(c2ccc(C(F)(F)F)cc2)OC1c1ccc([N+](=O)[O-])s1` (stereo not given) gave an IC50 in experiment [1] of 14.2 µM. Moreover, the minimal inhibitory concentration (MIC) in experiment [2] amounted to 2.5 µg/mL (≈ 6.49 µM); in experiment [3], 2.62 µg/mL (≈ 6.8 µM); in experiment [5], 7.2 µg/mL (≈ 18.7 µM); in experiment [4], 1.25 µg/mL (≈ 3.24 µM).
Turning to `CC(=O)N1N=C(c2ccc(C)cc2)OC1c1ccc([N+](=O)[O-])s1` (stereo not given), in experiment [1], half-maximal inhibition (IC50) was put at 11.5 µM. The MIC in experiment [2] is 2.5 µg/mL (≈ 7.54 µM); in experiment [3], 2.62 µg/mL (≈ 7.91 µM); in experiment [5], 2.95 µg/mL (≈ 8.9 µM); in experiment [4], 1.25 µg/mL (≈ 3.77 µM).
As for `CCc1ccc(C2=NN(C(C)=O)C(c3ccc([N+](=O)[O-])s3)O2)cc1` (stereo not given), half-maximal inhibition in experiment [1] (IC50) was put at 10.7 µM. Further, the MIC in experiment [2] turned out to be 2.5 µg/mL (≈ 7.24 µM); in experiment [3] it was 2.69 µg/mL (≈ 7.79 µM); in experiment [4], 1.25 µg/mL (≈ 3.62 µM).
In experiment [1], `CCCc1ccc(C2=NN(C(C)=O)C(c3ccc([N+](=O)[O-])s3)O2)cc1` (stereo not given) showed an IC50 of 9.9 µM. Further, the MIC in experiment [2] amounted to 1.25 µg/mL (≈ 3.48 µM); in experiment [3], 3.28 µg/mL (≈ 9.13 µM); in experiment [4], 1.25 µg/mL (≈ 3.48 µM).
In experiment [1], `COc1ccc(C2=NN(C(C)=O)C(c3ccc([N+](=O)[O-])s3)O2)cc1` (stereo not given) returned a half-inhibitory concentration (IC50) of 10.7 µM. Also, the MIC in experiment [2] is 0.63 µg/mL (≈ 1.81 µM); in experiment [3], 2.23 µg/mL (≈ 6.42 µM); in experiment [4], 1.25 µg/mL (≈ 3.6 µM).
In experiment [1], `CCOc1ccc(C2=NN(C(C)=O)C(c3ccc([N+](=O)[O-])s3)O2)cc1` (stereo not given) had an IC50 of 26.6 µM. Besides, the MIC in experiment [2] came out at 2.5 µg/mL (≈ 6.92 µM); in experiment [3] it was 2.36 µg/mL (≈ 6.53 µM); in experiment [5] it was 5.83 µg/mL (≈ 16.1 µM); in experiment [4] it was 1.25 µg/mL (≈ 3.46 µM).
Consider `CCCOc1ccc(C2=NN(C(C)=O)C(c3ccc([N+](=O)[O-])s3)O2)cc1` (stereo not given), for which, in experiment [1], the half-maximal inhibitory concentration (IC50) stood at 12.2 µM. Moreover, the MIC in experiment [2] came to 2.5 µg/mL (≈ 6.66 µM); in experiment [3] it was 3.28 µg/mL (≈ 8.74 µM); in experiment [4], 2.5 µg/mL (≈ 6.66 µM).
Consider `CCCCOc1ccc(C2=NN(C(C)=O)C(c3ccc([N+](=O)[O-])s3)O2)cc1` (stereo not given), for which inhibition in experiment [1] was half-maximal at 11.5 µM (IC50). Further, the MIC turned out to be 5 µg/mL (≈ 12.8 µM) in experiment [2], 1.25 µg/mL (≈ 3.21 µM) in experiment [3], 6.78 µg/mL (≈ 17.4 µM) in experiment [5] and 1.25 µg/mL (≈ 3.21 µM) in experiment [4].
In turn, `CC(=O)N1N=C(c2ccc([N+](=O)[O-])cc2)OC1c1ccc([N+](=O)[O-])s1` (stereo not given) displayed an IC50 in experiment [1] of 9.85 µM. Besides, the minimum inhibitory concentration (MIC) in experiment [2] amounted to 1.25 µg/mL (≈ 3.45 µM); in experiment [3] it was 2.39 µg/mL (≈ 6.6 µM); in experiment [4], 2.5 µg/mL (≈ 6.9 µM).
`CC(=O)N1N=C(c2ccc(C#N)cc2)OC1c1ccc([N+](=O)[O-])s1` (stereo not given) showed an IC50 in experiment [1] of 8.19 µM. Besides, the minimum inhibitory concentration (MIC) in experiment [2] worked out at 0.63 µg/mL (≈ 1.84 µM); in experiment [3], 2.66 µg/mL (≈ 7.77 µM); in experiment [4], 1.25 µg/mL (≈ 3.65 µM).
For the molecule `COC(=O)c1ccc(C2=NN(C(C)=O)C(c3ccc([N+](=O)[O-])s3)O2)cc1` (stereo not given), the IC50 in experiment [1] was found to be 7.91 µM. Also, the minimal inhibitory concentration (MIC) is 0.63 µg/mL (≈ 1.68 µM) in experiment [2], 2.95 µg/mL (≈ 7.86 µM) in experiment [3] and 1.25 µg/mL (≈ 3.33 µM) in experiment [4].
With `CC1(C)S[C@@H]2[C@H](NC(=O)[C@H](N)c3ccccc3)C(=O)N2[C@H]1C(=O)O` [AMPICILLIN], in experiment [3], the minimal inhibitory concentration (MIC) came out at 0.1 µg/mL (≈ 0.286 µM).
On to `O=C(Cn1ccnc1[N+](=O)[O-])NCc1ccccc1` [BENZNIDAZOLE], for which the IC50 in experiment [1] was 20.8 µM.
As to `O=C(N/N=C/c1ccc([N+](=O)[O-])o1)c1ccc(O)cc1` [NIFUROXAZIDE], the IC50 in experiment [1] worked out at 120 µM. Moreover, the MIC in experiment [2] stood at 5 µg/mL (≈ 18.2 µM); in experiment [3], 5.9 µg/mL (≈ 21.4 µM).

One may read the IC50 as the concentration needed to halve the response being measured. A high value points to a need for much substance. A word on the MIC: it is the smallest concentration in the dilution series that meets the test's criterion for growth inhibition.
